Experimental data from ChEMBL document CHEMBL2331272, “Bromotyrosine alkaloids from the Australian marine sponge Pseudoceratina verrucosa” (J Nat Prod, 2013).

Tests used:
PC-3 [1] = experiment: Cytotoxicity against human PC3 cells assessed as inhibition of cell viability at 100 uM after 72 hrs by alamar blue assay; format: functional; conditions: PC-3, 72 h
Outline: (§1)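 HeLa and PC3 cells grown in RPMI with 10% FBS and penicillin/streptomycin, 37 °C, 5% CO2; 1000 cells/well adhered overnight. Ten-point dilutions, final 100 μM to 3 nM, 1% DMSO, triplicate; 72 h exposure. Alamar blue added (10% final), fluorescence ex 535/em 590 nm. IC50 by nonlinear regression; IC50 or % inhibition at 100 μM as mean SD of two independent experiments.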

NFF [2] = experiment: Cytotoxicity against human NFF cells assessed as inhibition of cell viability at 100 uM after 72 hrs by alamar blue assay; format: functional
Outline: (§2)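 NFF fibroblasts grown in DMEM with 10% FBS and penicillin/streptomycin, 37 °C, 5% CO2; 1000 cells/well seeded and adhered overnight. Compounds tested in ten-point series, final 100 μM to 3 nM, 1% DMSO, triplicate wells; 72 h incubation. Readout by Alamar blue (10% final), ex 535/em 590 nm. IC50 by nonlinear regression; IC50 or % inhibition at 100 μM as mean SD, two independent experiments.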

HeLa [3] = experiment: Cytotoxicity against human HeLa cells assessed as inhibition of cell viability at 100 uM after 72 hrs by alamar blue assay; format: functional; outline: as §1
HeLa [4] = experiment: Cytotoxicity against human HeLa cells assessed as inhibition of cell viability after 72 hrs by alamar blue assay; format: functional, cell-based; outline: as §1
NFF [5] = experiment: Cytotoxicity against human NFF cells assessed as inhibition of cell viability after 72 hrs by alamar blue assay; format: functional, cell-based; outline: as §2
PC-3 [6] = experiment: Cytotoxicity against human PC3 cells assessed as inhibition of cell viability after 72 hrs by alamar blue assay; format: functional, cell-based; conditions: PC-3, 72 h; outline: as §1

Structure (SMILES) | inhibition at 100 µM (PC-3 [1]) | inhibition at 100 µM (NFF [2]) | inhibition at 100 µM (HeLa [3]) | IC50 (HeLa [4]) | IC50 (NFF [5]) | IC50 (PC-3 [6])
CN(C)CCCOc1c(Br)cc([C@H]2CNC(=O)O2)cc1Br | 35% | 29% | 44% |  |  | 
COC1=C(Br)[C@H](O)[C@@]2(C=C1Br)CC(C(=O)NCCCc1cnc(N)[nH]1)=NO2 [AEROPHOBIN 2] | 66% | 25% | 20% |  |  | 
COC1=C(Br)[C@H](O)[C@@]2(C=C1Br)CC(C(=O)NCC(O)c1cc(Br)c(OC[C@H](O)CNC(=O)C3=NO[C@]4(C=C(Br)C(OC)=C(Br)[C@@H]4O)C3)c(Br)c1)=NO2 (stereo not given in full) [FOSTULARIN 3] | 60% | 48% | 46% |  |  | 
COC1=C(Br)[C@H](O)[C@@]2(C=C1Br)CC(C(=O)NCC(O)c1cc(Br)c(OC[C@H]3CNC(=O)O3)c(Br)c1)=NO2 (stereo not given in full) [FOSTULARIN 2] | 73% | 68% |  | 40 µM |  | 
COc1ccc(C/C(=N\O)C(=O)NC[C@@H](O)c2cc(Br)c(OCCCN(C)C)c(Br)c2)cc1Br |  |  |  | 19 µM | 16 µM | 4.9 µM
